Shown are actives, neighbours in structure and some others; about 1.3% of the full set was active somewhere.
TPT1 inh – C. albicans TPT1 enzyme inhibition. recombinant caTPT1, FP RNA substrate dephosphorylation. inhibition, % at 5 µM. actives 0.81% (n = 300,000). AID 1962;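 active = inhibition above the mean of all tested compounds plus 3 SD, set per screening campaign, cut at about 24% in these data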;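 note: plate controls were DMSO alone for no effect and ferristatin control at 100 nM for full effect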
Rpn11 block – inhibitors of human proteasome Rpn11; human 26S proteasome, Ub4-pepOG fluorescence polarization; 20S core pre-blocked with epoxomicin; inhibition, % at 20 µM; actives 0.59% (n = 360,000); AID 588493;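 active = inhibition at 20 µM, scaled to each plate's controls, above about 33%, limit read from the data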
HNF4A DNA FP – change in binding of human HNF4 alpha to DNA. P41235. HNF4a-FITC DNA binding, fluorescence polarization, 1 h. activity change, % at 10 µM. actives 0.3% (n = 360,000); in the data active = activity change above about 30%, passing the limit was not always enough
Target sequence (P41235 whole entry, looked up): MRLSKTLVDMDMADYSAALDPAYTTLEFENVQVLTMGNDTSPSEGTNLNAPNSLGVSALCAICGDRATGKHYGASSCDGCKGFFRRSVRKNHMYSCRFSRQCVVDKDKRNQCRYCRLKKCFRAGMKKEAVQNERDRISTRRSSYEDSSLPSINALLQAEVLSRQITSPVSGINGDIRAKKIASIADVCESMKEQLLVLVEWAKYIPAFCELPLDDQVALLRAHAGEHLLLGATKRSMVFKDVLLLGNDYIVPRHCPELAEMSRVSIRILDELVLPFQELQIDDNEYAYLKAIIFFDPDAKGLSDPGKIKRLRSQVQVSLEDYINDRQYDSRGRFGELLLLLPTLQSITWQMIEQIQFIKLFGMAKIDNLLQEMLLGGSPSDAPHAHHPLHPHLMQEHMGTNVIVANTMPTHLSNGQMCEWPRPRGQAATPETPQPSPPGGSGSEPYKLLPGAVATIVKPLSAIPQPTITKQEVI
aDG glyco up – alpha-DG glycosylation activation; Pro5-aDG cells, alpha-DG glycosylation AlphaScreen (IIH6); 0% Pro5, 100% B10-LARGE cell signal; activation, % at 10 µM; actives 0.22% (n = 360,000);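 active = activation of at least 8% versus controls, or a plate z-score of at least 8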;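 note: Pro5 are CHO cells carrying HIG-tagged alpha-DG that lacks glycosylation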
CSN inh – CSN deneddylation inhibition; Q92905; AID 651999; inhibition, % at 12.5 µM; actives 0.38% (n = 360,000); Purified CSN, SCF-Nedd8-OG deneddylation, fluorescence polarization;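 active = pattern-corrected inhibition above about 35%, with an unprinted fluorescence ratio check between 0.5 and 1.5, limit read from the data, passing the limit was not always enough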;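 note: 0% = enzyme with substrate and 100% = substrate without enzyme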
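Assay system: purified human Csn5 enzyme expressed in HEK293T cells; measure: % inhibition; also added: SCFSkp2-Nedd8OG substrate at 10 nM final; technique: fluorescence polarization; times: reaction 90 min, room temperature; medium: Tris buffer pH 7.5, NaCl, DTT, Tween-20, trehalose, ovalbumin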
XiGFP reactiv – X-chromosome reactivation activator; actives 0.055% (n = 360,000); activation, % at 7.58 µM; XiGFP mouse fibroblasts, % GFP-positive cells imaging, 3 d; cells co-treated with 5-aza-dC sensitizer; scaled so ellipticine positive control = 100%; AID 743238;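 active = mean normalized replicate activation at least 10% and every replicate at or above 10%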;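 note: 0% = median of on-plate neutral control wells and 100% = ellipticine 6 µM median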
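System: 68-5-11 XiGFP fibroblast line; Timing: 3 days compound exposure; Compound dosing: one concentration, pinned; Benchmarks: positive control ellipticine, 6 µM final; Buffer or medium: DMEM containing 5-aza-dC.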
TPT1 inh confirm – confirmation of Candida albicans TPT1 inhibitors; shares compounds with TPT1 inh; recombinant caTPT1, fluorescence polarization, RNase T1 coupled; inhibition, % at 5 µM; actives 74% (n = 2,400);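 active = inhibition above the primary screen limit, the mean inhibition of all tested compounds plus 3 SD, cut at about 25% in these data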
RNase T1 inh – blocks Aspergillus oryzae RNase T1, a TPT1 counter-screen. shares compounds with TPT1 inh. RNase T1 cleavage, fluorescence polarization, 1536-well. inhibition, % at 5 µM. actives 83% (n = 2,400). AID 2153;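 active = inhibition above the solvent-only control well mean plus 3 SD, limit set per screening run, cut at about 23% in these data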;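 note: plate controls were DMSO wells with enzyme for no effect and wells without RNase T1 for full effect; inhibitors block cleavage so intact labeled substrate keeps polarization high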
Target sequence (P00651 whole entry, looked up): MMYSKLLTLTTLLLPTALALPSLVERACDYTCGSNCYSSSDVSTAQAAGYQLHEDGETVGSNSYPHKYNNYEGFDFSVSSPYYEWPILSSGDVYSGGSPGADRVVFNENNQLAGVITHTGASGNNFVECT
Active calls of the source: *; · = no result shown.

SMILES	TPT1 inh	Rpn11 block	HNF4A DNA FP	aDG glyco up	CSN inh	XiGFP reactiv	TPT1 inh confirm	RNase T1 inh
COc1ccc(NC(=O)N(C)C[C@H]2Oc3ccc(NC(=O)Nc4ccc(F)cc4)cc3CC(=O)N([C@H](C)CO)C[C@@H]2C)cc1	·	·	·	·	·	0	·	·
Cc1cc(/C=C2\SC(=S)NC2=O)c(C)n1C1CC1	74*	·	56*	1	31	·	107*	117*
CN(C)c1ccc(/C=C2\N=C(C(C)(C)C)OC2=O)cc1	117*	·	11	-1	20	0	129*	140*
CC(=O)Nc1cccc(NC(=O)Nc2ccc(F)cc2F)c1	55*	2	3	0	2	0	2	3
CNC(=S)N/N=C/c1c2ccccc2c(Cl)c2ccccc12	25*	6	5	0	0	1	18	24*
Cc1cc(C)cc(C(=O)NC(CC(N)=O)c2ccc(NC3CCCCCCCCCCC3)c([N+](=O)[O-])c2)c1 (stereo unspecified)	48*	10	-5	0	-2	0	7	6
CCC(=O)N1[C@H](CN(C)C(=O)c2cccc(F)c2)[C@@H](c2ccccc2)[C@@H]1CO	·	·	·	·	·	0	·	·
CS(=O)(=O)Nc1ccc(-c2ccc(/C=C3\SC(N)=NC3=O)o2)cc1	44*	22	42*	0	10	0	54*	68*
O=C(O)c1cc(O)ccc1O	·	7	-6	0	-9	0	·	·
C[C@@H]1CCCCO[C@@H](CN(C)S(=O)(=O)c2ccc(F)cc2)[C@@H](C)CN([C@H](C)CO)C(=O)c2cc(NC(=O)CCCN(C)C)ccc2O1	·	·	·	·	·	0	·	·
O=C(N[C@@H]1CC[C@H](CCNC(=O)c2ccccc2F)O[C@@H]1CO)c1ccc2c(c1)OCO2	·	·	·	·	·	1	·	·
COc1ccc2c3c(n(C)c2c1)[C@H](CO)N(Cc1ccccc1)CC31CCN(C(=O)C2CC2)CC1	·	·	·	·	·	1	·	·
C[C@H](CO)N1C[C@H](C)[C@@H](CN(C)C(=O)c2ccccc2F)Oc2ncc(-c3ccc(F)cc3)cc2C1=O	·	·	·	·	·	0	·	·
O=C(C[C@H]1C[C@@H]2c3cc(NC(=O)Cc4ccncc4)ccc3O[C@@H]2[C@H](CO)O1)NCc1ccccn1	·	·	·	·	·	0	·	·
O=C(NCC1CC1)[C@@H]1[C@@H](CO)[C@@H]2Cn3c(ccc(-c4ccccc4)c3=O)[C@H]1N2CC1CC1	·	·	·	·	·	0	·	·
NC(=O)c1cccc([N+](=O)[O-])c1	·	-3	5	0	-2	·	·	·
CCN1C(=O)[C@@H]2Cc3c([nH]c4ccccc34)C(c3cc(OC)c(OC)c(OC)c3)N2C1=S (stereo partly specified)	58*	·	26	0	3	26*	64*	73*
C[C@@H]1CCCCO[C@@H](CN(C)C(=O)C2CCCCC2)[C@@H](C)CN([C@H](C)CO)C(=O)c2cc(NC(=O)Nc3ccc(C(F)(F)F)cc3)ccc2O1	·	·	·	·	·	-1	·	·
CCCNC(=O)N1CCC2(CC1)CN(C(=O)NC1CCCC1)[C@H](CO)c1[nH]c3cc(OC)ccc3c12	·	·	·	·	·	0	·	·
CC(C)c1cn(CC[C@@H]2CC[C@@H](NC(=O)C3CCCCC3)[C@H](CO)O2)nn1	·	·	·	·	·	0	·	·
O=C(CCN1CCC(c2cccs2)=N1)c1cccs1	28*	11	4	0	3	0	5	10
CCOC(=O)COc1ccc(S(=O)(=O)N2CCN(c3ccccc3F)CC2)cc1	109*	1	1	0	5	·	7	10
CCOC(=O)c1c(-c2ccc(OC)cc2)csc1/N=C/C1C(=O)CCCC1=O	172*	32	4	0	9	0	25*	36*
Cc1nn(-c2ncc(C(F)(F)F)cc2Cl)c(=O)n1-c1c(F)cccc1F	32*	0	-1	0	-1	0	3	2
CCN(CC)c1ccc(/C=N/NC(=O)c2cccc(S(=O)(=O)Nc3ccccc3OC)c2)c(O)c1	55*	·	18	1	7	0	78*	87*
SMILES	TPT1 inh	Rpn11 block	HNF4A DNA FP	aDG glyco up	CSN inh	XiGFP reactiv	TPT1 inh confirm	RNase T1 inh
C[C@@H]1CN([C@@H](C)CO)C(=O)Cc2cc(NS(=O)(=O)c3cn(C)cn3)ccc2O[C@H]1CN(C)C(=O)Nc1ccc(C(F)(F)F)cc1	·	·	·	·	·	-1	·	·
Cc1c(N=C2N=C(NC(=O)c3cccs3)c3ccccc32)c(=O)n(-c2ccccc2)n1C	85*	·	48	0	34	0	113*	113*
CCN(CC)c1ccc(/C=C/c2cccc[n+]2C)c(OC)c1	58*	·	179	0	140	0	62*	68*
CCCCn1nc(CC(=O)O)c2ccccc2c1=O	1	-5	-1	0	-4	·	·	·
CC(NS(=O)(=O)c1ccc([N+](=O)[O-])cc1)C(c1cccs1)N1CCOCC1 (stereo unspecified)	36*	1	0	0	-3	0	6	11
Cc1cccc(N/C=C/c2onc(C)c2[N+](=O)[O-])c1	62*	13	3	0	1	·	64*	73*
CCn1c(O)c(/C=N/N=C2CCCCC2)c2cc(C3=NNC(=O)CC3)ccc21	37*	30	12	0	12	0	23	36*
Cc1ccc(C(=O)CSc2nn3c(=O)c(C(C)(C)C)nnc3s2)cc1	32*	6	-4	0	5	·	3	6
COC(=O)C[C@H]1CC[C@H](NS(=O)(=O)c2ccc(OC)cc2)[C@@H](CO)O1	·	·	·	·	·	0	·	·
